Records with an inconclusive call do not appear.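 How the source made its calls, unless noted: active means viability at or below 27.92% in each of two runs, the all-compound median minus 4 SD; inconclusive means no clear call, values can overlap the other calls; inactive means the rest.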
Assays:
[1] = OD615 S. cerevisiae growth inhibition, permissive medium, pilot counter-assay, permissive growth control for S. cerevisiae lifespan shortening project (AID 705;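 active means growth inhibition above 25% in both replicates, a cutoff set 3 SD above the mean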); conditions: OD615, 24 h, at 10 µM, stronger effect = higher value
In short: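 Material: engineered DeaD yeast; Compound: one dose 10 µM, DMSO 0.25% final; Detection: absorbance (optical density) at 615 nm; Buffer or medium: permissive raffinose/galactose medium; Timing: 24 h exposure, 30 °C.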

[2] = Restrictive medium S. cerevisiae growth inhibition, OD615, pilot screen of yeast lifespan reduction project, restrictive growth control (AID 706;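 active means growth inhibition above a set limit, 3 SD over mean compound inhibition, in both replicates, cut at about 43% in these data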;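 further: modified DeaD lifespan yeast strain shifted to restrictive glucose medium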); conditions: OD615, 48 h, at 10 µM, stronger effect = higher value
In short: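 Buffer or medium: restrictive glucose medium (CSMM-D); test system: modified S. cerevisiae; doses: single dose of 10 µM compound final, 0.25% DMSO; schedule: 48 h compound exposure at 30 °C; detection: absorbance (optical density) measured at 615 nm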

[3] = viability gain of MRP-1-high H69AR cells under doxorubicin, pilot screen, MRP-1 activator project, CellTiter-Glo, duplicate (AID 807;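 active means viability increase at or above a cutoff of the median across tested compounds plus 3 SD, cut at about 8.5% in these data, passing the limit was not always enough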;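 further: compound pretreatment 18-22 h then 72 h combined with doxorubicin; 0% = doxorubicin alone and 100% = vehicle without doxorubicin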); conditions: H69AR viability with doxorubicin, CellTiter-Glo luminescence; at 10 µM; stronger effect = higher value
[4] = growth suppression of beta-catenin knockout HCT116, pilot screen, human colon tumor cells (AID 823;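 active means cell viability at or below a set limit in both duplicate runs, the limit being the all-compound median minus 4 SD, cut at about 23% in these data, passing the limit was not always enough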;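 further: 0% = wells killed by 20 µM Hyamine and 100% = untreated DMSO cell wells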); conditions: CellTiter-Glo, 60 h, at 10 µM, stronger effect = lower value
[5] = growth suppression of PTEN-deleted HCT116, pilot screen, cell-based, HCT116 clonal line, CellTiter-Glo (AID 824); conditions: 60 h, at 10 µM, stronger effect = lower value;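 further: 0% = 20 µM Hyamine control and 100% = vehicle cell control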
[6] = inhibitors of the yeast RAM network, pilot screen, dse1pr::URA3 reporter, 5-FOA selection (AID 869;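 active means inhibition over a set limit, the all-compound mean plus 3 SD, in both replicate runs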;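 further: 0% = DMSO wells with no growth and 100% = 10 µM 1-NA-PP1 with full growth; RAM network block rescues cells from 5-FOA so hits raise OD615 growth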); conditions: S. cerevisiae dse1pr::URA3 5-FOA growth, OD615, 2 d; at 10 µM; stronger effect = higher value; strain carries analog-sensitive mutant Cbk1 kinase
[7] = RAM signaling pathway blockade in yeast – S. cerevisiae, Pdr1DBD-CYC8 efflux-inhibited sensitized strain, primary screen (AID 1298;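 active means RAM network inhibition above 8.4% in each of two replicates, 3 SD over the compound average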;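 further: 0% = DMSO untreated cells without growth and 100% = 10 µM 1-NA-PP1 full growth; higher means more yeast growth rescued from 5-FOA killing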); conditions: S. cerevisiae cbk1-as DSE1-URA3 strain, 5-FOA growth OD615, 2 d; at 50 µM; stronger effect = higher value

Cn1c(CCNC(=O)c2ccc(F)cc2)nc2ccccc21
inactive: growth inhibition [1] 0.71% | growth inhibition [2] -11% | viability increase [3] 2.04% | viability [4] 105% | viability [5] 99.7% | inhibition [6] 1.2% | RAM network inhibition [7] 4.26%

CCc1nc(SCC(=O)Nc2ccc(C(=O)O)cc2)n[nH]1
inactive: growth inhibition [1] 11.2% | growth inhibition [2] 0.705% | viability increase [3] -1.05% | viability [4] 94.7% | viability [5] 98.4% | inhibition [6] -0.24% | RAM network inhibition [7] -2.73%

Cc1nc(-c2ccc3c(c2)OCO3)cs1
inactive: growth inhibition [1] -3.71% | growth inhibition [2] -1.42% | viability increase [3] 0.2% | viability [4] 102% | viability [5] 101% | inhibition [6] 1.68% | RAM network inhibition [7] 2.38%

Cc1cc(N2CCOCC2)nc(NCc2ccccc2)n1
inactive: growth inhibition [1] 3.04% | growth inhibition [2] -5.48% | viability increase [3] -3.86% | viability [4] 72% | viability [5] 64.8% | inhibition [6] 1.17% | RAM network inhibition [7] 4.85%

O=C(Nc1ccccc1F)C1CCCN(S(=O)(=O)c2cccc3cccnc23)C1 (configuration not stated)
inactive: growth inhibition [1] -3.46% | growth inhibition [2] -7.69% | viability increase [3] -1.63% | viability [4] 92.3% | viability [5] 88.8% | inhibition [6] 1.49% | RAM network inhibition [7] 2.96%

CCOC1=NC(C(=O)O)c2ccccc2/C(=C(/C)Cl)N1 (configuration not stated)
inactive: growth inhibition [1] -4.61% | growth inhibition [2] -27.8% | viability increase [3] 0.7% | viability [4] 101% | viability [5] 96.8% | inhibition [6] 0.25% | RAM network inhibition [7] 2.78%

COc1ccc(OC)c2sc(NC(=O)C(C)C)nc12
inactive: growth inhibition [1] -15.2% | growth inhibition [2] -18% | viability increase [3] -1.14% | viability [4] 105% | viability [5] 92% | inhibition [6] 1.31% | RAM network inhibition [7] 9.63%

O=C(O)C1C2C=CC(C2)C1C(=O)NCc1ccc2c(c1)OCO2 (configuration not stated)
inactive: growth inhibition [1] -3.23% | growth inhibition [2] -1.14% | viability increase [3] -1.9% | viability [4] 94.6% | viability [5] 90.6% | inhibition [6] 2.08% | RAM network inhibition [7] 2.65%

Cc1cccc(NC(=O)Cn2cnc3sc(C)c(S(=O)(=O)N4CCC(C)CC4)c3c2=O)n1
inactive: growth inhibition [1] -9.9% | growth inhibition [2] -17.3% | viability increase [3] -1.12% | viability [4] 95.2% | viability [5] 99.1% | inhibition [6] 2.16% | RAM network inhibition [7] 9.71%

CC(=O)c1ccc(OCC(O)CN2C(C)(C)CC(O)CC2(C)C)cc1 (configuration not stated)
inactive: growth inhibition [1] -16.9% | growth inhibition [2] -12.3% | viability increase [3] 1.37% | viability [4] 105% | viability [5] 96.8% | inhibition [6] 1.66% | RAM network inhibition [7] 7.12%

CCOC(=O)c1cnn2c(C(F)(F)F)cc(-c3ccccc3)nc12
inactive: growth inhibition [1] -6.86% | growth inhibition [2] -9.75% | viability increase [3] -3.13% | viability [4] 84% | viability [5] 86.9% | inhibition [6] 2.29% | RAM network inhibition [7] 2.4%

Cc1ccc2oc(=O)n(CCOc3ccccc3Cl)c2c1
inactive: growth inhibition [1] 2.37% | growth inhibition [2] 0.755% | viability increase [3] 2.94% | viability [4] 88.5% | viability [5] 83.9% | inhibition [6] 0.955% | RAM network inhibition [7] 2.66%

Cn1c(=O)[nH]c(=O)c2c1nc(N1CCCC1)n2CC(O)COc1ccccc1 (configuration not stated)
inactive: growth inhibition [1] -10.3% | growth inhibition [2] -7.92% | viability increase [3] -2.57% | viability [4] 100% | viability [5] 102% | inhibition [6] 2.5% | RAM network inhibition [7] 1.94%

c1ccc(-n2cnnc2SCc2cn3ccccc3n2)cc1
inactive: growth inhibition [1] 5.34% | growth inhibition [2] 20.6% | viability increase [3] -4.4% | viability [4] 101% | viability [5] 95.6% | inhibition [6] 1.19% | RAM network inhibition [7] 7.66%

CC(CCc1ccccc1)NC(=O)CSc1nccc(=O)[nH]1 (configuration not stated)
inactive: growth inhibition [1] -20.5% | growth inhibition [2] -6.91% | viability increase [3] -0.56% | viability [4] 94.2% | viability [5] 94.5% | inhibition [6] 1.06% | RAM network inhibition [7] 2.7%

COc1cc(NC(=O)C2CCC(CNc3c(N4CCCCC4)c(=O)c3=O)CC2)cc(OC)c1 (configuration not stated)
inactive: growth inhibition [1] 0.52% | growth inhibition [2] -2.35% | viability increase [3] -0.71% | viability [4] 95.2% | viability [5] 95.9% | inhibition [6] 1.79% | RAM network inhibition [7] 5.55%

Source: PubChem BioAssay
